Lmaj promast: inhibitors of Leishmania major promastigote growth. inhibition, % at 10 µM. Leishmania major promastigotes, resazurin fluorescence viability. actives 9% (n = 200,000); in the data active = inhibition above about 50%;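 also: promastigotes grown with compound for 44 hours at 28 °C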
DTT redox prof: compounds producing H2O2 with reducing agent – biochemical, NIH compound library profiling, artefact control for MLSCN library redox annotation, primary screen; DTT-dependent redox cycling H2O2, phenol red/HRP absorbance; 100% = 100 µM peroxide control, 0% = buffer; activation, % at 10 µM; actives 0.03% (n = 200,000);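 active = activation of at least 50% relative to the plate's high and low controls in the primary single-dose screen; inactive = activation below 50%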;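 also: compound incubated with DTT at 0.8 mM final as the reducing agent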
Hep lipid drop: hepatic lipid droplet formation modulation | AML12 mouse hepatocytes, oleate lipid droplets, BODIPY imaging | inhibition, % at 6.5 µM | actives 0.4% (n = 240,000) | AID 1656;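 active = lipid droplet intensity inhibited by at least 50%, with more than 500 cells counted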
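System: AML12 hepatocytes (mouse). Probe or stimulus: oleic acid at 100 µM to induce lipid droplet formation. Times: overnight treatment with compound plus oleate. Detection: Image-based BODIPY and DAPI two-channel analysis. Evaluation: percent inhibition of filter-corrected integrated lipid droplet intensity per well.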
T cruzi inh: T. cruzi replication inhibition | T. cruzi beta-gal in NIH3T3, luminescence, 90 h | inhibition, % (test concentration not listed) | actives 1.4% (n = 300,000) | AID 1885;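 active = mean inhibition across valid replicates above about 55%, limit read from the data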;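 also: signal also drops with host cell toxicity which is not excluded here; higher percent means less beta-gal luminescence so fewer parasites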
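Assay system: NIH/3T3 fibroblasts plus reporter T. cruzi. Amount: NIH/3T3 cells, 5,000 per well. Buffer or medium: DMEM, 2% fetal bovine serum. Doses: compound pinned at 50 nL/well, DMSO. Schedule: ≥90 h infection period, 3 h prior cell attachment. Signal: luminescent β-galactosidase signal after 60 min lysis. Read-out: parasite load inhibition, %.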
MPTP inh: blocks calcium-induced mitochondrial swelling | isolated mouse mitochondria, Ca2+ swelling absorbance, 30 min | inhibition, % at 10 µM | actives 1.4% (n = 360,000);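 active = inhibition of 50% or more, scaled per plate between neutral and stimulator controls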
Rh123 counter: Rhodamine 123 counter-screen of mitochondrial pore hits. isolated mitochondria, membrane potential, Rhodamine 123 fluorescence. actives 78% (n = 5,000). inhibition, % at 10 µM. shares compounds with MPTP inh; in the data active = inhibition above about 22%
MPTP swell DR: MPTP inhibition, dose response swelling confirmation; shares compounds with MPTP inh; isolated mitochondria swelling, absorbance; IC50, µM; actives 58% (n = 780); in the data active = IC50 below about 20 µM
MPTP cs DR: MPTP inhibitor counter-screen activity, dose response | actives 49% (n = 780) | AID 651564 | shares compounds with MPTP inh | isolated mitochondria counterscreen, fluorescence read-out | IC50, µM; in the data active = IC50 below about 80 µM
Hits are given with their value; n = inactive; u = inconclusive; x = no result shown. The entries come from a sample that favours hits as a whole.

SMILES | Lmaj promast | DTT redox prof | Hep lipid drop | T cruzi inh | MPTP inh | Rh123 counter | others
CC(=O)Nc1ccc(NC(=O)COc2cc(O)c3c(c2)OC(C)(C)CC3=O)cc1 | x | x | n | n | n | x
COc1ccc(-c2cc3ccccc3n2CC(O)Cn2nc(C)cc2C)cc1 (stereo not drawn) | n | n | x | n | n | x
COCC(=O)Oc1c(Sc2ccccc2[N+](=O)[O-])c(C)nn1C(C)(C)C | n | n | n | n | 60.3 | 61.5
CCOc1ccc(C2=NNC(c3cccnc3)=Nc3ccc(OC)cc32)cc1 | n | n | n | n | n | x
CC(=O)c1nnn(-c2c(F)cccc2F)c1C | x | x | n | n | n | x
COc1ccc2[nH]c3c(NCCC4=CCCCC4)ncnc3c2c1 | 99.8 | n | n | 87.2 | 94.1 | 92.8
COc1ccc(C2CN=NC2C(=O)c2ccccc2)cc1 (stereo not drawn) | x | x | n | x | n | x
NC(CCc1ccccc1)c1csc(NC(=O)NCC2CCCCC2)n1 (stereo not drawn) | x | x | x | x | n | x
Cc1cccc2cc(CN(CC3CCCO3)C(=O)NC3CCCCC3)c(=O)[nH]c12 (stereo not drawn) | n | n | x | n | n | x
CC1CCC(NC(=O)c2cc3ccccc3cc2O)CC1 (stereo not drawn) | x | x | x | x | 86.8 | 94.1
Cc1ccc(-c2nn(-c3ccccc3)cc2CSC(=N)N)cc1 | 100 | n | x | n | 99 | n | MPTP swell DR=5.5;MPTP cs DR=41
COc1ccc(C(C)(C)C)cc1NC(=O)c1cccc(S(=O)(=O)N2CCN(C(C)=O)CC2)c1 | x | x | n | n | n | x
CCN1CCN(CC(=O)n2c3c(c4ccccc42)CC(C)CC3)CC1 (stereo not drawn) | 100.4 | n | n | n | 77.7 | n | MPTP swell DR=8.65;MPTP cs DR=n
CCN1CCN(c2ccc(S(=O)(=O)N3CCCCC3)cc2NC(=O)/C=C/c2ccc(F)cc2)CC1 | x | x | x | n | 78 | n | MPTP swell DR=n
NS(=O)(=O)c1cccc(NC(=O)Nc2ccc(Cl)cc2)c1 | x | x | n | n | 89 | 86
Cc1cccc(N2CCN(C(=O)CSCc3c(C)noc3C)CC2)c1C | n | n | x | n | 90 | 75
CC(/C=C1\SC(=S)N(NS(=O)(=O)c2ccc(C)cc2)C1=O)=C\c1ccccc1 | x | x | n | n | 54 | 41
CCOc1cc(N2CCOCC2)c(OCC)cc1NC(=O)COC(=O)COc1ccc(C#N)cc1 | x | x | n | n | n | x
Cc1ccccc1OCC(=O)N/N=C/C=C/c1ccccc1 | n | n | n | n | n | x
O=C(CCSc1ccccc1Cl)Nc1cccc([N+](=O)[O-])c1 | n | n | n | n | 89.0 | 84.1
Cn1cnc([N+](=O)[O-])c1S(=O)(=O)Oc1ccccc1 | x | x | x | x | n | x
CN(C)S(=O)(=O)c1ccc(C(=O)Nc2nnc(-c3ccco3)o2)cc1 | n | n | n | n | n | x
CC1=C(C(=O)N(C)C)CC(CC(=O)NCCCCc2ccccc2)C(=O)N1Cc1ccc(F)cc1 (stereo not drawn) | x | x | x | x | n | x
Cc1cc(C)nc(NS(=O)(=O)c2ccc(NC(=O)c3ccccc3[N+](=O)[O-])cc2)n1 | x | x | n | n | n | x
Cc1cccc(C)c1NC(=O)CN(C)C(=O)c1ccccc1C(=O)N(C)Cc1ccccc1 | x | x | n | n | n | x
SMILES | Lmaj promast | DTT redox prof | Hep lipid drop | T cruzi inh | MPTP inh | Rh123 counter | others
Cc1ccn2c(=O)c(NC(=O)c3ccc(Br)o3)c(C)nc2c1 | x | x | x | n | n | x
Cn1c([N+](=O)[O-])cnc1N1CCN(c2nncs2)C1=O | x | x | n | n | n | x
O=C(NCc1ccccc1F)C1CCCN(C(=O)Nc2ccccc2)C1 (stereo not drawn) | x | x | n | n | n | x
CC(C)CC(=O)NC(NC(=S)Nc1sc2c(c1C#N)CCCC2)C(Cl)(Cl)Cl (stereo not drawn) | n | n | x | n | 90 | 97
CC(/C=N/NC(=O)CSc1nc(C)cc(C)n1)=C\c1ccccc1 | n | n | n | n | 50 | 53
CCOC(=O)c1c(NC(=O)C2c3ccccc3Oc3ccccc32)sc(C(C)=O)c1C | n | n | x | n | 85.4 | n | MPTP swell DR=n;MPTP cs DR=8.61
COc1cc(CNn2nnnc2N)cc(Br)c1OCc1c(Cl)cccc1Cl | 94 | n | n | n | 52 | 30
COc1cccc(N(C(=O)c2cnccn2)C(C(=O)NC2CCCCC2)c2ccc(Cl)cc2)c1 (stereo not drawn) | n | n | n | n | n | x
Cc1ccccc1CN(CC(=O)Nc1cccc([N+](=O)[O-])c1)S(=O)(=O)c1ccc(Cl)cc1 | 99.6 | n | n | n | 89.3 | 79.8
CC(C)C(C(=O)NCc1ccco1)N(C(=O)CNS(=O)(=O)c1ccccc1)c1ccccc1 (stereo not drawn) | n | n | n | n | n | x
Cc1nn(CC(=O)Nc2sc3c(c2C#N)CCC(C(C)(C)C)C3)c(C)c1[N+](=O)[O-] (stereo not drawn) | n | n | x | n | 81 | 32
COc1ccc(NS(=O)(=O)c2ccc3nc(COc4ccc(Cl)c(C)c4)[nH]c3c2)cc1 | n | n | n | n | 67 | 66
CCOc1cc(CNCCCN2CCOCC2)cc(Br)c1OCc1ccccc1Cl | 100.5 | n | n | 80.0 | 99.6 | n
Cc1ccc(-c2csc3ncnc(NS(=O)(=O)c4ccc(Cl)cc4)c23)cc1 | n | n | n | n | 85.4 | 63.3
CCCc1nc2ccccc2c(C(=O)OCC(=O)NCc2ccc3c(c2)OCO3)c1CC | n | n | n | n | n | x
O=C(CSc1nc(-c2ccco2)cc(C(F)(F)F)n1)Nc1ccc(C(=O)N2CCCCC2)cc1 | n | n | x | n | 54 | 92
Cc1ccc(NC(=S)NC(NC(=O)c2ccccc2)C(Cl)(Cl)Cl)c(C)c1 (stereo not drawn) | 96.2 | n | n | n | 72.8 | 80.9
CN1C(=S)SC(N(O)C(=O)Nc2ccc(Cl)c(Cl)c2)C1(C)C (stereo not drawn) | n | n | n | u | 98.3 | 85.9
CCNC(=S)Nc1ccc(Cl)c(C(F)(F)F)c1 | 75.7 | n | n | n | 90.6 | 95.0
COc1ccc(NS(=O)(=O)c2ccc(O)c(NC(=O)c3ccc(S(=O)(=O)N4CCCCCC4)cc3)c2)cc1 | n | n | n | n | 66 | 49
COc1ccc(N2CCN(c3ncnc4scc(-c5ccc(F)cc5)c34)CC2)cc1 | x | x | n | n | n | x
O=C(NNC(=O)c1cc2ccccc2cc1O)NC1CCCCC1 | x | x | n | n | n | x
O=S(=O)(N/N=C1/CC(c2ccccc2)Oc2ccccc21)c1ccc(Br)cc1 (stereo not drawn) | n | n | n | n | 76 | 85
O=C(O)c1cc(S(=O)(=O)Nc2cc(Cl)ccc2Oc2ccccc2)ccc1O | x | x | x | x | 72.3 | 85.7
COC(=O)c1cc(S(=O)(=O)Nc2cccc(-c3cnco3)c2)oc1C | x | x | x | n | n | x
Cc1nn(C(C)(C)C)c(C)c1/C=N/OC(=O)Nc1ccc(Cl)c(Cl)c1 | x | x | n | n | 73 | 76
COc1ccc(N2CCN(C(=O)CSc3nnc(C4CC4)n3C3CC3)CC2)cc1 | x | x | x | x | n | x
c1cc2c3c(cccc3c1)NC1(CCCCCC1)N2 | n | n | n | n | n | x
CC(=O)Nc1cccc(C(=O)Nc2cc(C(F)(F)F)ccc2-n2cncn2)c1 | x | x | x | x | n | x

Compound activity from PubChem BioAssay.
